CHT PAM: allosterically activates the human high affinity choline transporter; Q9GZV3; CHT-expressing cells, membrane potential dye, choline EC20; hits give high values; LV-AA mutant CHT in HEK293 cells; B-score at 10 µM; 310,000 tested, 0.49% active; AID 488977;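 active = initial fluorescence not abnormally high and integrated response B-score, plate-corrected, over 3 SD above library mean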
CHT inh: inhibits the human high affinity choline transporter; 310,000 tested, 0.86% active; Q9GZV3; AID 488975; CHT-expressing cells, membrane potential dye, choline response; hits give low values; B-score at 10 µM;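 active = B-score over 3 SD under the library average, and starting fluorescence ratio not unusually high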;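 also: choline stimulus applied at its EC90 after an EC20 pre-addition; B-score computed on integrated fluorescence ratio after choline addition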
procasp3 activ: activators of human procaspase-3; P42574; recombinant procaspase-3 D3A, Ac-DEVD-pNA absorbance 405 nm; activation, % at 8.5 µM; 330,000 tested, 0.11% active;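 active = activation above the mean of all tested compounds plus 3 SD, cut at about 21% in these data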;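 also: 0% = DMSO alone and 100% = DMSO wells spiked with extra 5 µM PC-3 D3A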
Target sequence (P42574 whole entry D9A/D28A/D175A): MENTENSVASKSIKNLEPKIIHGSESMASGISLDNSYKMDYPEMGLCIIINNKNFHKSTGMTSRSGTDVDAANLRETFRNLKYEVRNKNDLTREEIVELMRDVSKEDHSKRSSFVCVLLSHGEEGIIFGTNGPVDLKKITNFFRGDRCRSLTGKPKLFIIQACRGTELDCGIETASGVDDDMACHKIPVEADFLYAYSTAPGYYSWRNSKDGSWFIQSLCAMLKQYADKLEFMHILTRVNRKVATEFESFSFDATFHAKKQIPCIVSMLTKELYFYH
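Assay system: Procaspase-3 D3A mutant, all three cleavage aspartates alanine. Buffer or medium: Zinc-free HEPES saline buffer with Triton X-100. Times: 1 h compound preincubation, 2 h substrate hydrolysis at 25 °C. Measured by: 405 nm absorbance of p-nitroaniline, reads at 0 and 120 min. Read-out basis: percent activation relative to control range. Replicates: singlicate.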
proCasp7 act: counter-screen: procaspase-7 (human) activation. P55210. recombinant procaspase-7, Ac-DEVD-pNA absorbance 405 nm; D23A/D198A/D206A triple mutant, cannot self-cleave; scale: DMSO 0, 5 µM enzyme 100. activation, % at 8.5 µM. 330,000 tested, 0.093% active. AID 463210;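 active = percent activation above the screen-wide mean plus 3 SD, cut at about 25% in these data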
Target sequence (P55210 whole entry D23A/D198A/D206A): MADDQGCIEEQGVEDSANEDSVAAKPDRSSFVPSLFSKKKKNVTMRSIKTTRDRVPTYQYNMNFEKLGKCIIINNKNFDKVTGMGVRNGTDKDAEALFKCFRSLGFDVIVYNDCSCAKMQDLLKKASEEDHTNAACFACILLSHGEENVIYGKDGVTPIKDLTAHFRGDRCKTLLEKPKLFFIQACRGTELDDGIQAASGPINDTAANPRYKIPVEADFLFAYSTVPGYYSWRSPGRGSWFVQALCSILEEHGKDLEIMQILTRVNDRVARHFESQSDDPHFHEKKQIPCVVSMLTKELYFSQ
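Detection: p-Nitroaniline absorbance at 405 nm, read at 0 and 120 min; system: Uncleavable procaspase-7 mutant enzyme; evaluation: % activation from two-timepoint absorbance difference, scaled to controls; times: 1 h enzyme–compound preincubation and 2 h substrate reaction, both 25 °C; buffer or medium: Zinc-free HEPES pH 7.4 with 300 mM NaCl, 0.01% Triton X-100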
CHT block conf: human CHT inhibition, confirmatory screen | shares compounds with CHT inh | CHT-expressing cells, choline membrane potential dye; LV-to-AA substituted CHT, HEK293 cells | CHT activity remaining % of control (hits give low values), % at 10 µM | 2,400 tested, 70% active | AID 493221;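 active = choline transporter activity left, mean of duplicates at 10 µM, below buffer-only control mean minus 3 SD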;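 also: depolarization triggered by choline at its EC90 following an EC20 pre-addition; 0% = hemicholinium-3 full block and 100% = buffer-only control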
HEK293 CHT ctr: CHT inhibitor counter-screen hit in parental HEK293 cells; shares compounds with CHT inh; membrane potential dye, choline response; active = decrease or increase beyond buffer ±3SD; membrane potential ratio readout (active if shifted either direction beyond buffer ±3SD; no single direction) at 10 µM; 2,400 tested, 4% active; AID 493222;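 also: parental cells lack the transporter so any hit is non-specific; ratio is peak minus trough fluorescence over baseline after EC90 choline challenge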
* hit, by the source's call; i = inactive; · = no result shown. Most compounds without a hit are left out; they make up all but 1.3% or so of the library.

SMILES	CHT PAM	CHT inh	procasp3 activ	proCasp7 act	CHT block conf	HEK293 CHT ctr
COc1ccccc1NC(=O)CSc1nnc2ccc(-c3ccccn3)nn12	i	i	7.8	-2.3	·	·
CC(C)(C)S(=O)(=O)/C(C#N)=N/Nc1ccc(C#N)cc1	i	i	-9.5	-6.0	55.4%*	i
CCCCNc1ncnc2c1cnn2-c1ccc(Cl)cc1	i	i	1.4	-3.3	·	·
O=C(NNC(=S)NC(=O)c1sc2ccccc2c1Cl)c1ccc(Cl)cc1	i	-7.33*	1.7	-9.4	32.5%*	i
O=P(c1ccccc1)(c1ccccc1)C(O)c1ccccn1 (stereo not given)	i	i	1.3	-10.4	·	·
CC(C)c1nc(C(=O)N2CCCC(N3CCN(c4cccc(Cl)c4)CC3)C2)cs1 (stereo not given)	i	-11.9*	3.5	0.8	2.6%*	i
CC(OC(=O)c1cc2sccc2n1C)C(=O)NC(C)(C)C (stereo not given)	i	-9.15*	7.7	8.3	58.8%*	i
Cc1ccc(C(C)NC(=O)C2CCCC2)cc1C (stereo not given)	i	-5.39*	0.3	10.9	44.0%*	i
CCN(CC(=O)Nc1c(F)cccc1F)C(=O)c1cc(S(=O)(=O)N2CCOCC2)ccc1N1CCCC1	i	i	7.0	5.1	·	·
COCCNC(=O)C(=O)NNC(=O)CCc1ccccc1	i	-5.48*	0.7	13.2	i	i
O=C(COc1ccc2c3c(c(=O)oc2c1)CCC3)NC(Cc1ccc(Cl)cc1)C(=O)O (stereo not given)	i	i	3.7	-1.5	·	·
COc1ccc(S(=O)(=O)N2CCN(CCOc3ccc(Br)cc3)CC2)cc1OC	·	·	16.0	-6.7	·	·
N#Cc1c(C(F)(F)F)cc(-c2cccc(Cl)c2)[nH]c1=O	i	-5.15*	2.6	10.9	i	i
COCCn1c(SCC(=O)Nc2ccccc2C(F)(F)F)nc2ccccc2c1=O	i	-5.32*	8.8	5.2	i	i
O=C(OCc1nc2ccsc2c(=O)[nH]1)c1ccc(Cl)s1	i	-11.4*	5.1	14.7	5.9%*	i
Cc1cc(C)cc(NC(=O)COC(=O)c2cccc(S(=O)(=O)N3CCCCC3)c2)c1	·	·	7.8	15.7	·	·
CC(C)(C)CC(C)(C)NCC(O)COc1c(F)cc(Br)cc1F (stereo not given)	i	-5.53*	1.6	-0.9	60.1%*	-9.05*
CC1CCN(CC(O)COc2ccc(OCC(O)CN3CCC(C)CC3)cc2)CC1 (stereo not given)	i	-10.4*	1.6	8.7	5.8%*	i
Cc1ccc(S(=O)(=O)N2CCN(C(=O)CN3CCOCC3)C2C(C)C)cc1 (stereo not given)	i	i	-11.0	4.5	·	·
COc1ccccc1OCCCCn1c(C(C)O)nc2ccccc21 (stereo not given)	i	i	-4.9	6.6	·	·
COc1ccccc1NS(=O)(=O)c1ccc(O)c(C(=O)OCC(=O)c2ccc(Cl)cc2Cl)c1	i	-5.33*	-0.7	0.8	62.2%*	i
Cc1cccc(C(=O)NCC(=O)N2CCOCC2)c1	i	i	2.2	9.2	·	·
CCOC(=O)c1c(CSc2ccccc2)n(C)c2cc(Br)c(O)c(CN(C)C)c12	i	i	6.9	4.1	·	·
CCOC(=O)C(C)(C)Oc1ccc(Cl)cc1	i	i	0.7	-4.3	·	·
Cc1cccc(COCC(CC(C)C)N2CCN(C(=O)c3ccc(C(F)(F)F)cc3)CCC2=O)c1 (stereo not given)	i	i	6.7	7.2	·	·
SMILES	CHT PAM	CHT inh	procasp3 activ	proCasp7 act	CHT block conf	HEK293 CHT ctr
O=[N+]([O-])c1ccc(S(=O)(=O)Nc2nc(-c3ccccc3)cs2)cc1	i	-5.6*	-1.5	2.4	58.2%*	i
Cc1cc(C)n2c(SCC(=O)NC3CCCCC3C)nnc2n1 (stereo not given)	i	-5.39*	0.3	0.1	70.5%*	i
COc1ccc(CC(=O)NCCS(=O)(=O)N2CCN(c3ccccc3)CC2)cc1OC	i	i	4.6	3.3	·	·
O=C(CN1C(=O)S/C(=C\c2cccc(Cl)c2)C1=O)NCCCn1ccnc1	i	-5.85*	-6.1	-3.2	55.9%*	i
CCOC(=O)c1ccc(Nc2nc(=O)c3cccnc3s2)cc1	i	i	7.9	-0.1	·	·
CCOCCCN(C(=O)CNC(=O)c1ccco1)C(C(=O)NC1CCCC1)c1cccc(OC)c1 (stereo not given)	i	i	12.2	5.0	·	·
O=C(NCCC1=CCCCC1)C1CCN(S(=O)(=O)c2cccc(C(F)(F)F)c2)CC1	·	·	0.4	4.0	·	·
Cc1ccc(CNC(=O)c2ccccc2NS(=O)(=O)c2ccc(Cl)nc2)cc1	i	-5.75*	-2.0	4.2	54.0%*	i
Cc1noc(C)c1NC(=O)N(C)C[C@@H]1Oc2ccc(NC(=O)CCC(F)(F)F)cc2CC(=O)N([C@@H](C)CO)C[C@@H]1C	·	·	-3.7	-3.7	·	·
CC1(C)CC2CC(C)(CN2C(=O)CCCN2C(=O)c3ccccc3C2=O)C1 (stereo not given)	i	-6.78*	2.7	-4.6	48.2%*	i
O=[N+]([O-])c1ccc(C[n+]2cc(-c3ccccc3)n3c2CCCCC3)cc1	i	i	2.7	0.0	·	·
O=C(O)c1ccccc1NS(=O)(=O)c1cccc(-n2sc3ccccc3c2=O)c1	i	-6.38*	-23.9	-21.2	22.1%*	i
O=C(Cn1c(=O)cnc2ccccc21)N1CCN(S(=O)(=O)c2cccc([N+](=O)[O-])c2)CC1	i	i	0.7	2.2	·	·
CCCCNC(=O)c1onc(CSc2ccc(C(C)C)cc2)c1C(=O)O	i	-8.22*	6.0	-7.8	69.2%*	i
COc1ccc(C(=O)COC(=O)c2cnc(C)cn2)c(OC)c1	i	i	5.2	-5.0	·	·
CCCC(=O)Oc1ccc(N(C(=O)CCC)S(=O)(=O)c2cccs2)cc1	i	-5.73*	-0.8	6.1	i	i
Cc1nnc(NCc2cccc(Cl)c2)c2ccccc12	i	-10.2*	1.5	6.0	20.0%*	i
CCCCOC(=O)c1ccc(NC(=O)c2cc(Cl)c(Cl)cc2C(=O)O)cc1	i	-5.26*	-14.8	-3.2	61.1%*	i
CCOc1ccccc1C(=O)NC(C)c1ccc2c(c1)OCO2 (stereo not given)	i	-6.36*	1.1	-0.2	46.3%*	i
O=c1oc2ccccc2c(O)c1Cc1cc(Cl)c2cccnc2c1O	i	-7.33*	2.1	1.7	68.5%*	i
CC1(C)CC(NC(=O)COc2ccc3c4c(c(=O)oc3c2)CCCC4)CC(C)(C)N1	i	i	14.7	6.3	·	·
Nc1nc(Cl)nc2c1ncn2[C@@H]1O[C@H](CO)[C@@H](O)[C@H]1O	i	-5.81*	-0.5	10.5	39.2%*	i
O=C(c1ccc(C(F)(F)F)cc1)C1CCCN(Cc2cccn2-c2ncccn2)C1 (stereo not given)	i	i	-5.1	1.3	·	·

Compound activity: PubChem, several laboratories
